One compound from ChEMBL document CHEMBL4350960, “Structural Basis for E. coli Penicillin Binding Protein (PBP) 2 Inhibition, a Platform for Drug Design” (J Med Chem, 2019) can be followed below.

Converted amounts (≈) assume the structure as drawn. The source made the active and inactive calls. The rule behind the calls is not given here.

Experiment [1] has as its target T1, Penicillin-binding protein 1B (Pseudomonas aeruginosa) (UniProt Q9X6W0).
T1 sequence (whole entry): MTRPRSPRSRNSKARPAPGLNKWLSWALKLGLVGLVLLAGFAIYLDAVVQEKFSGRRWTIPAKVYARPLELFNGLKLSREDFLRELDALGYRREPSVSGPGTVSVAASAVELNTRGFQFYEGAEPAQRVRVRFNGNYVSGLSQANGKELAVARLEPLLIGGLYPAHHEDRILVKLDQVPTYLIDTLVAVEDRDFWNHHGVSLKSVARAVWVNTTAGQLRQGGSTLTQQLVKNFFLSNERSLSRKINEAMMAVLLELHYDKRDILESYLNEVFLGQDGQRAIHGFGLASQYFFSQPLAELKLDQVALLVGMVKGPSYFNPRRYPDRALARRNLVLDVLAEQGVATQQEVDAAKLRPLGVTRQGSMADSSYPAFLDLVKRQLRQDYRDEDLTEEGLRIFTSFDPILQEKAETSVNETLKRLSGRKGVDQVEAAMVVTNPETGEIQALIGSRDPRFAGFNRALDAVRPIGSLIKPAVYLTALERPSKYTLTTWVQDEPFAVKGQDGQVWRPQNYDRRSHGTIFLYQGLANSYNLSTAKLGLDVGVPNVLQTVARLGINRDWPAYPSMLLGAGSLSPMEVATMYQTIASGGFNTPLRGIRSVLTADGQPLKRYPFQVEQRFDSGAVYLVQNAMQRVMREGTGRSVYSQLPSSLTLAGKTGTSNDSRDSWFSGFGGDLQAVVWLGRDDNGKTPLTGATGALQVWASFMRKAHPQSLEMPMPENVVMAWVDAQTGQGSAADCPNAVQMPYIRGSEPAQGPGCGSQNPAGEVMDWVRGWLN
The experiment is described as follows: Inhibition of Pseudomonas aeruginosa PBP1b up to 200 uM.

In the next experiment the test system is Enterobacter cloacae. The experiment is described as follows: Inhibition of Enterobacter cloacae P99 AmpC.
A further experiment concerns Escherichia coli. The experiment is described as follows: Antibacterial activity against Escherichia coli UFR39 measured after 16 to 20 hrs by broth microdilution method. Format: functional. In outline:
(§1)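 Broth microdilution MICs following CLSI M7-A7, run against genotyped carbapenem-resistant E. coli and P. aeruginosa strains.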

Experiment [2] deals with Penicillin-binding protein 3 (Pseudomonas aeruginosa) (UniProt Q51504). The experiment is described as follows: Inhibition of Pseudomonas aeruginosa PBP3 up to 200 uM.
Sequence of Penicillin-binding protein 3 (Pseudomonas aeruginosa) (Q51504 as listed by the source): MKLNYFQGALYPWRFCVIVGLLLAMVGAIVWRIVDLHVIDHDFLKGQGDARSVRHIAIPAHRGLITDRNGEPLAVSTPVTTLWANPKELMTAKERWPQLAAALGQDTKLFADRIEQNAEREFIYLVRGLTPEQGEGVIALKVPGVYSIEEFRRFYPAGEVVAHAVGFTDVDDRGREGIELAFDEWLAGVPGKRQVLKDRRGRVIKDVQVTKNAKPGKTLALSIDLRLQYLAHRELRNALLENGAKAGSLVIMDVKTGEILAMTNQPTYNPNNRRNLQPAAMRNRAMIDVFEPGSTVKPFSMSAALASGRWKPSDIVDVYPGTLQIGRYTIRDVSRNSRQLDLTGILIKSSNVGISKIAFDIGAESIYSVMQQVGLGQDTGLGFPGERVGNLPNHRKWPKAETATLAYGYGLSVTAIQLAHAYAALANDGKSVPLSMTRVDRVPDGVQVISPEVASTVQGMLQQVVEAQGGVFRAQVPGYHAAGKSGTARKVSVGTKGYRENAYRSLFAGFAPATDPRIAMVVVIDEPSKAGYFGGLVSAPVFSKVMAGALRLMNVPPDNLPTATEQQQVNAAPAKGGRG
For experiment [3], the target named is Beta-lactamase TEM (Bacteria) (UniProt P62593). Briefly: Inhibition of bacterial beta-lactamase TEM-1.
Sequence of Beta-lactamase TEM (Bacteria) (P62593 whole entry): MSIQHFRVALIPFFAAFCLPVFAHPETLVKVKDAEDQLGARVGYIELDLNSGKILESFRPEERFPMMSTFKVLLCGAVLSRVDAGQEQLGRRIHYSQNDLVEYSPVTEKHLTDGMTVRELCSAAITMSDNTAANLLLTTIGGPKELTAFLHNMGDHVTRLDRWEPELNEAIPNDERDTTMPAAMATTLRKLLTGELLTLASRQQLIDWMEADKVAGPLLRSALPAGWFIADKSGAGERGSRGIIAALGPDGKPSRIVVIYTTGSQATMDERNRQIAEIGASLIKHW
The subject of experiment [4] is Bacteria. The experiment is described as follows: Inhibition of bacterial CMY-37.
The test system of experiment [5] is Bacteria. Briefly: Inhibition of bacterial OXA-15.
Experiment [6] has as its system Bacteria. The experiment is described as follows: Inhibition of bacterial beta-lactamase KPC-2.
Experiment [7] deals with Pseudomonas aeruginosa. The experiment is described as follows: Antibacterial activity against Pseudomonas aeruginosa UFR49 measured after 16 to 20 hrs by broth microdilution method. Format: functional. A general note: Dilution methods test growth across graded concentrations, often in twofold steps.
In experiment [8] the test system is Bacteria. The experiment is described as follows: Inhibition of bacterial beta-lactamase CTX-M-15.
In experiment [9] the target is T2, Penicillin-binding protein 1A (Escherichia coli K-12) (UniProt P02918).
T2 sequence (whole entry): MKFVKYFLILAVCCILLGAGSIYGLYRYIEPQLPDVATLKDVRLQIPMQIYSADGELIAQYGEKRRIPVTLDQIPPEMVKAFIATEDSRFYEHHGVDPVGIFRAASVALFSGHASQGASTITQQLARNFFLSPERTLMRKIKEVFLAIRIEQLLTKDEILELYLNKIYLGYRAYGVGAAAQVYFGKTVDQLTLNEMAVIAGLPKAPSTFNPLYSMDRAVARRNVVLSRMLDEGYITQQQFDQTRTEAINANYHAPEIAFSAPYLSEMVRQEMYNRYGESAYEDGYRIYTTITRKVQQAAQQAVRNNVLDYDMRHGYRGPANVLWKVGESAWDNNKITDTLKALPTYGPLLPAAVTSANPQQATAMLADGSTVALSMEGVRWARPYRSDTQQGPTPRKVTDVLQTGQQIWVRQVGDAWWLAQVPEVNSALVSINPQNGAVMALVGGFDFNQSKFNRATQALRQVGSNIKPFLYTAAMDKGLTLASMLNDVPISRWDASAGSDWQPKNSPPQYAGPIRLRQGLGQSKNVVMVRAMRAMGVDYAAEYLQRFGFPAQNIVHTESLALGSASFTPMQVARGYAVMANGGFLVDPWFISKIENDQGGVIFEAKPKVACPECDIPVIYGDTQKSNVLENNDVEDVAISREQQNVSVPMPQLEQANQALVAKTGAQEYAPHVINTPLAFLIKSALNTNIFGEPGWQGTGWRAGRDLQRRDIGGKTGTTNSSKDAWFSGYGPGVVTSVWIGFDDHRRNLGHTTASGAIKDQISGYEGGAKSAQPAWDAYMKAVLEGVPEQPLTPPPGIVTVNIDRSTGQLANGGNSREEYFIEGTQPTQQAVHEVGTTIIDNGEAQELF
Briefly: Inhibition of Escherichia coli PBP1a.

Experiment [10] relates to Pseudomonas aeruginosa. The experiment is described as follows: Antibacterial activity against Pseudomonas aeruginosa clinical isolates measured after 16 to 20 hrs by broth microdilution method. Type of experiment: functional. The procedure, abridged:
as §1

Take `NC[C@@H]1C=C(c2cnco2)[C@@H]2CN1C(=O)N2OS(=O)(=O)O` (relative stereo): the inhibition result in experiment [1], in [2] and in experiment [9] was “inactive” each time. Moreover, the inhibition entry (in the experiment on Enterobacter cloacae; in [3]; in the experiment with Bacteria [4]; in the experiment with Bacteria [5]; with Bacteria [6]; in the experiment with Bacteria [8]) was “Active” throughout. In addition, the minimum inhibitory concentration (MIC) (in general, the lowest concentration found to suppress growth) was 0.016 µg/mL (≈ 0.0506 µM) against Escherichia coli and 2 µg/mL (≈ 6.32 µM) in the experiment on Pseudomonas aeruginosa [7]. The MIC50 – broadly, an inhibitory concentration at the 50% level, which refers to growth in some studies and to a panel of isolates in others – in the experiment on Pseudomonas aeruginosa [10] came out at 1 µg/mL (≈ 3.16 µM). The MIC90 (commonly an inhibitory concentration at the 90% level, which refers to growth in some studies and to a panel of isolates in others) in the experiment with Pseudomonas aeruginosa [10] is 16 µg/mL (≈ 50.6 µM).
